According to ChEMBL document CHEMBL5705890, “Antitumor activity of an allosteric inhibitor of centromere-associated protein-E” (Proc Natl Acad Sci U S A, 2010):

Tests used:
[1] = Anticancer activity against human BC-2 cells assessed as cell growth inhibition measured after 72 hrs by DAPI staining based analysis; type: functional
Procedure, shortened: (§1)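 Cells were seeded and, after 24 h, DNA content was read as T0. Cells were then exposed to varying drug concentrations for a further 72 h (T72). Fixed cells were DAPI-stained and DNA content measured by automated imaging. T72 values were normalized to T0. GI50 is the concentration giving 50% growth inhibition between T0 and Ymax, obtained by curve fitting.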

[2] = system: SNU-387; assay: Anticancer activity against human SNU-387 cells assessed as cell doubling measured for 72 hrs by DAPI staining based analysis; type: functional
[3] = system: LNCaP; assay: Anticancer activity against human LNCaP cells assessed as cell doubling measured for 72 hrs by DAPI staining based analysis; type: functional
[4] = Anticancer activity against human A7 cells assessed as cell growth inhibition measured after 72 hrs by DAPI staining based analysis; type: functional; procedure, shortened: as §1
[5] = system: HCT-8; assay: Anticancer activity against human HCT-8 cells assessed as cell doubling measured for 72 hrs by DAPI staining based analysis; type: functional
[6] = Anticancer activity against human C32TG cells assessed as cell doubling measured for 72 hrs by DAPI staining based analysis; type: functional
[7] = system: HOS; assay: Anticancer activity against human HOS cells assessed as cell growth inhibition measured after 72 hrs by DAPI staining based analysis; type: functional
[8] = system: SNB-19; assay: Anticancer activity against human SNB-19 cells assessed as cell growth inhibition measured after 72 hrs by DAPI staining based analysis; type: functional
[9] = system: A2780; assay: Anticancer activity against human A2780 cells assessed as cell doubling measured for 72 hrs by DAPI staining based analysis; type: functional
[10] = system: G-401; assay: Anticancer activity against human G-401 cells assessed as cell doubling measured for 72 hrs by DAPI staining based analysis; type: functional
[11] = system: RPMI-6666; assay: Anticancer activity against human RPMI-6666 cells assessed as cell doubling measured for 72 hrs by DAPI staining based analysis; type: functional
[12] = system: Y79; assay: Anticancer activity against human Y79 cells assessed as cell growth inhibition measured after 72 hrs by DAPI staining based analysis; type: functional
[13] = system: BV-173; assay: Anticancer activity against human BV-173 cells assessed as cell growth inhibition measured after 72 hrs by DAPI staining based analysis; type: functional
Procedure, shortened: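 Cells were seeded, and DNA content at 24 h after seeding (T0) was read by imaging of fixed, DAPI-stained cells. Cells were then exposed to a range of drug concentrations for a further 72 h (T72) and DNA content was read again. T72 values were normalized to T0, and GI50 was taken from curve fits as the concentration giving 50% growth inhibition relative to T0 and Ymax.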

[14] = molecular target: Centromere-associated protein E (Homo sapiens, UniProt Q02224, I182L); assay: Binding affinity to human CENP-E I182L mutant assessed as inhibition constant
Centromere-associated protein E, sequence (Q02224 whole entry I182L): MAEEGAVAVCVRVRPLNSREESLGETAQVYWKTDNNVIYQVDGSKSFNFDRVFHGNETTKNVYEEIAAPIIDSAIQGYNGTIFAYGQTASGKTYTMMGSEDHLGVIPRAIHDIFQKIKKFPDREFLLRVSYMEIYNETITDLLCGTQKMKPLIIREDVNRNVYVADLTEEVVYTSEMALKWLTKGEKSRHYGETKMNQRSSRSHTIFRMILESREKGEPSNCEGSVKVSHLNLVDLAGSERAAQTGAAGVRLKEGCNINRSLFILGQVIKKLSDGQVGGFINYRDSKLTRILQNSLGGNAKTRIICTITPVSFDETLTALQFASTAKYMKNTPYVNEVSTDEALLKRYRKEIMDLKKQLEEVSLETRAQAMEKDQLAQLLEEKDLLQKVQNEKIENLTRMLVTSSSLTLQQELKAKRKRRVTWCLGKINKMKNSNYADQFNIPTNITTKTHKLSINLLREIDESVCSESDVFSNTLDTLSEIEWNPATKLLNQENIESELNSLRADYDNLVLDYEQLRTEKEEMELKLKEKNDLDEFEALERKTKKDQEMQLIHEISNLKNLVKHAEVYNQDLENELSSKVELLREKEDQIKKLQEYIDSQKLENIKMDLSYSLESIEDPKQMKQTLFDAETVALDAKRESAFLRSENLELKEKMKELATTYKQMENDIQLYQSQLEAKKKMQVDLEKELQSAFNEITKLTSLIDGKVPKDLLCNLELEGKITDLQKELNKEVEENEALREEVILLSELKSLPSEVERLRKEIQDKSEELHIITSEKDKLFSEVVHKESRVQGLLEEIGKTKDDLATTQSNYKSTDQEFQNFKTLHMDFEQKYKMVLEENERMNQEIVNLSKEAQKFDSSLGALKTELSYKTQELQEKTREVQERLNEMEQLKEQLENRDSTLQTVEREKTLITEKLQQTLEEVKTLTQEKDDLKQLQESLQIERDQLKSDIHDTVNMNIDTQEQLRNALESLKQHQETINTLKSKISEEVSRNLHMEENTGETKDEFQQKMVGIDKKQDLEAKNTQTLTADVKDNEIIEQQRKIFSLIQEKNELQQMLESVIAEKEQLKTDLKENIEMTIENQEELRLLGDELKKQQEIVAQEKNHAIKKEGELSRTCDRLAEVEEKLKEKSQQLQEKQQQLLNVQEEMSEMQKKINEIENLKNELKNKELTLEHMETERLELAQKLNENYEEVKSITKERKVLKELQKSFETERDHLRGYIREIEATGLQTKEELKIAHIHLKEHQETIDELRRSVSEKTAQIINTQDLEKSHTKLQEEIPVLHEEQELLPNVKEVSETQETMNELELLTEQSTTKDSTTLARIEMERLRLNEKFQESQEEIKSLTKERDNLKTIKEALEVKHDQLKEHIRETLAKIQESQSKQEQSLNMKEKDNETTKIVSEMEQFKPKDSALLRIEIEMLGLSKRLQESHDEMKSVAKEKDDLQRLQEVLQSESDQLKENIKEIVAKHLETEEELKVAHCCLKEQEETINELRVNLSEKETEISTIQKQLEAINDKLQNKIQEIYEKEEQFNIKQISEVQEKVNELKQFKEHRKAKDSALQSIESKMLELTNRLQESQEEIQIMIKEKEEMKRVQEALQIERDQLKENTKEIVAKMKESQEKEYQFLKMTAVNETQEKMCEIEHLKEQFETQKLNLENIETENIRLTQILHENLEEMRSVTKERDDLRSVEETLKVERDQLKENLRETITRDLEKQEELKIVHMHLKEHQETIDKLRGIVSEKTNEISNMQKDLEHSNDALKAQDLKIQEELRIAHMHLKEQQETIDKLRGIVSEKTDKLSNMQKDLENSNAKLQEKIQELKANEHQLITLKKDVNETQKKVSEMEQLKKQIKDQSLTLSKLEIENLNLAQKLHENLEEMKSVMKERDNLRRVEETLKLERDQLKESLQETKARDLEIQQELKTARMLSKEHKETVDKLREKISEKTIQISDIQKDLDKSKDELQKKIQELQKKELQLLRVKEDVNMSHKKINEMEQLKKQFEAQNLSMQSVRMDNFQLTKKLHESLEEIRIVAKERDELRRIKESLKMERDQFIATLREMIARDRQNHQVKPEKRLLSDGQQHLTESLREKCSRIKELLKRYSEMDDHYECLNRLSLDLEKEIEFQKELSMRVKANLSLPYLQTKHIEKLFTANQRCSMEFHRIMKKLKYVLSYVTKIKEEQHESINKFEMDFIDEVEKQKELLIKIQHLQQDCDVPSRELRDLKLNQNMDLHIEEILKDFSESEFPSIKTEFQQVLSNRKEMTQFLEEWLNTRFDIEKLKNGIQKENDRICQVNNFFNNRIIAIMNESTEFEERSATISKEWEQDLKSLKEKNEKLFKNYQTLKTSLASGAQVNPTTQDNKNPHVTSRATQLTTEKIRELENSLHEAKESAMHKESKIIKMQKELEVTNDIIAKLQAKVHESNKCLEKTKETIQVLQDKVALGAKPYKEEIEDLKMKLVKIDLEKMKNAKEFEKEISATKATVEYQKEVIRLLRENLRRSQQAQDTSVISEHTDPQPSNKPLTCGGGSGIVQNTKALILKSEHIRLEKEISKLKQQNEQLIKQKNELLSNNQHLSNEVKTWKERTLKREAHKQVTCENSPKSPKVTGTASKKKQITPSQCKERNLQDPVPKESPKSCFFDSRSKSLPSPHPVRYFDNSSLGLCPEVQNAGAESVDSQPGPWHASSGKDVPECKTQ

[15] = system: CRO-AP2; assay: Anticancer activity against human CRO-AP2 cells assessed as cell doubling measured for 72 hrs by DAPI staining based analysis; type: functional
[16] = system: NCI-H747; assay: Anticancer activity against human NCI-H747 cells assessed as cell growth inhibition measured after 72 hrs by DAPI staining based analysis; type: functional
[17] = system: ST486; assay: Anticancer activity against human ST486 cells assessed as cell doubling measured for 72 hrs by DAPI staining based analysis; type: functional
[18] = system: MCF-10A; assay: Anticancer activity against human MCF-10A cells assessed as cell growth inhibition measured after 72 hrs by DAPI staining based analysis; type: functional
[19] = system: UACC-257; assay: Anticancer activity against human UACC-257 cells assessed as cell doubling measured for 72 hrs by DAPI staining based analysis; type: functional
[20] = system: SK-NEP-1; assay: Anticancer activity against human SK-NEP-1 cells assessed as cell growth inhibition measured after 72 hrs by DAPI staining based analysis; type: functional
[21] = system: COLO 320DM; assay: Anticancer activity against human COLO 320DM cells assessed as cell doubling measured for 72 hrs by DAPI staining based analysis; type: functional
[22] = system: CHP-212; assay: Anticancer activity against human CHP-212 cells assessed as cell doubling measured for 72 hrs by DAPI staining based analysis; type: functional
[23] = system: NCI-H596; assay: Anticancer activity against human NCI-H596 cells assessed as cell doubling measured for 72 hrs by DAPI staining based analysis; type: functional
[24] = system: SW872; assay: Anticancer activity against human SW872 cells assessed as cell growth inhibition measured after 72 hrs by DAPI staining based analysis; type: functional
[25] = system: NCI-H82; assay: Anticancer activity against human NCI-H82 cells assessed as cell growth inhibition measured after 72 hrs by DAPI staining based analysis; type: functional
[26] = system: DoTc2-4510; assay: Anticancer activity against human DoTc2-4510 cells assessed as cell doubling measured for 72 hrs by DAPI staining based analysis; type: functional
[27] = system: SCC-9; assay: Anticancer activity against human SCC-9 cells assessed as cell doubling measured for 72 hrs by DAPI staining based analysis; type: functional
[28] = system: OVCAR-3; assay: Anticancer activity against human OVCAR-3 cells assessed as cell growth inhibition measured after 72 hrs by DAPI staining based analysis; type: functional
[29] = Anticancer activity against human SW579 cells assessed as cell growth inhibition measured after 72 hrs by DAPI staining based analysis; type: functional
[30] = system: A-375; assay: Anticancer activity against human A-375 cells assessed as cell growth inhibition measured after 72 hrs by DAPI staining based analysis; type: functional; procedure, shortened: as §1
[31] = system: HepG2; assay: Anticancer activity against human HepG2 cells assessed as cell growth inhibition measured after 72 hrs by DAPI staining based analysis; type: functional
[32] = system: OVCAR-4; assay: Anticancer activity against human OVCAR-4 cells assessed as cell doubling measured for 72 hrs by DAPI staining based analysis; type: functional
[33] = system: SK-OV-3; assay: Anticancer activity against human SK-OV-3 cells assessed as cell growth inhibition measured after 72 hrs by DAPI staining based analysis; type: functional
[34] = system: RPMI-2650; assay: Anticancer activity against human RPMI-2650 cells assessed as cell doubling measured for 72 hrs by DAPI staining based analysis; type: functional
[35] = system: MCF7; assay: Antitumor activity against human MCF7 cells in xenograft model assessed as tumor growth delay at 125 mg/kg relative to control; type: functional
[36] = system: RKO; assay: Anticancer activity against human RKO cells assessed as cell doubling measured for 72 hrs by DAPI staining based analysis; type: functional
[37] = system: A 172; assay: Anticancer activity against human A-172 cells assessed as cell doubling measured for 72 hrs by DAPI staining based analysis; type: functional
[38] = system: SF-268; assay: Anticancer activity against human SF-268 cells assessed as cell growth inhibition measured after 72 hrs by DAPI staining based analysis; type: functional
[39] = system: RD; assay: Anticancer activity against human RD cells assessed as cell growth inhibition measured after 72 hrs by DAPI staining based analysis; type: functional
[40] = system: NCI-H146; assay: Anticancer activity against human NCI-H146 cells assessed as cell growth inhibition measured after 72 hrs by DAPI staining based analysis; type: functional
[41] = system: HCC1954; assay: Anticancer activity against human HCC1954 cells assessed as cell growth inhibition measured after 72 hrs by DAPI staining based analysis; type: functional
Procedure, shortened: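 Cells seeded, DAPI-stained DNA content of fixed cells read by imaging 24 h after seeding (T0), and again after a further 72 h exposure to a range of drug concentrations (T72). T72 values were normalized to T0. Curve fits gave the concentration producing 50% growth inhibition relative to T0 and Ymax (GI50).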

CC(C)Oc1ccc(C(=O)N[C@H](CNC(=O)CN(C)C)Cc2ccc(-c3cn4cccc([C@H](C)O)c4n3)cc2)cc1Cl [GSK-923295A]
GI50 [1]: 45 nM | Activity [2]: 1.21 | Activity [3]: 1.4 | GI50 [4]: 40 nM | Activity [5]: 4.26 | Activity [6]: 1.21 | GI50 [7]: 27 nM | GI50 [8]: 28 nM | Activity [9]: 1.62 | Activity [10]: 4.28 | Activity [11]: 1.99 | GI50 [12]: 70 nM | GI50 [13]: 56 nM | Ki [14]: 14 nM | Activity [15]: 2.92 | GI50 [16]: 163 nM | Activity [17]: 2.46 | GI50 [18]: 16 nM | Activity [19]: 1.79 | GI50 [20]: 55 nM | Activity [21]: 3.85 | Activity [22]: 1.39 | Activity [23]: 1.31 | GI50 [24]: 37 nM | GI50 [25]: 18 nM | Activity [26]: 2.17 | Activity [27]: 1.95 | GI50 [28]: 42 nM | GI50 [29]: 26 nM | GI50 [30]: 26 nM | GI50 [31]: 31 nM | Activity [32]: 2.94 | GI50 [33]: 26 nM | Activity [34]: 3 | Activity [35]: 58% | Activity [36]: 4.17 | Activity [37]: 1.84 | GI50 [38]: 26 nM | GI50 [39]: 28 nM | GI50 [40]: 5.23 µM | GI50 [41]: 18 nM
